# Measurements taken from ChEMBL document CHEMBL4304834, “3-Amino-chromanes and Tetrahydroquinolines as Selective 5-HT2B, 5-HT7, or σ1 Receptor Ligands” (ACS Med Chem Lett, 2019).
# Assays:
# Format in all cases: cell-based
# [1] = target: 5-hydroxytryptamine receptor 1E (Homo sapiens, UniProt P28566); experiment: Displacement of [3H]-HT from human recombinant 5-HT1E receptor expressed in stable HEK cells after 90 mins by microbeta scintillation counting method
# Outline: (§1)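 Radioligand binding run by the NIMH Psychoactive Drug Screening Program. […] Otherwise Ki comes from sigmoidal curve fits of triplicate measurements in a single experiment, or is averaged over repeated experiments each run in triplicate.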
# [2] = target: Histamine H4 receptor (Homo sapiens, UniProt Q9H3N8); experiment: Displacement of [3H]-Histamine from human recombinant histamine H4 receptor expressed in HEKT cells at 10 uM after 90 mins by microbeta scintillation counting method relative to control; outline: as §1
# Histamine H4 receptor, sequence (Q9H3N8 whole entry): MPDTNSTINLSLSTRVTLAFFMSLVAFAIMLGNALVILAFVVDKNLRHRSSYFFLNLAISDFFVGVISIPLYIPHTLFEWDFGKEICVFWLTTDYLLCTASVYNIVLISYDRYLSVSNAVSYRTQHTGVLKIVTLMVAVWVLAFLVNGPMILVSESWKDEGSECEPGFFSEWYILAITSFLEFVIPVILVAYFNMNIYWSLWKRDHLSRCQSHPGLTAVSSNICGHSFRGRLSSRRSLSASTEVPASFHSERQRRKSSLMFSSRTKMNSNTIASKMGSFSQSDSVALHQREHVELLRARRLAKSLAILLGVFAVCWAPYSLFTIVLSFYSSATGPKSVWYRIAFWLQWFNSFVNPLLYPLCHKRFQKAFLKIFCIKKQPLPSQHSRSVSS
# [3] = target: T1, Muscarinic acetylcholine receptor M5 (Homo sapiens) (UniProt P08912); experiment: Displacement of [3H]-QNB/[3H]-NMS from human recombinant Muscarinic acetylcholine M5 receptor expressed in stable CHO cells at 10 uM after 90 mins by microbeta scintillation counting method relative to control
# T1 sequence (whole entry): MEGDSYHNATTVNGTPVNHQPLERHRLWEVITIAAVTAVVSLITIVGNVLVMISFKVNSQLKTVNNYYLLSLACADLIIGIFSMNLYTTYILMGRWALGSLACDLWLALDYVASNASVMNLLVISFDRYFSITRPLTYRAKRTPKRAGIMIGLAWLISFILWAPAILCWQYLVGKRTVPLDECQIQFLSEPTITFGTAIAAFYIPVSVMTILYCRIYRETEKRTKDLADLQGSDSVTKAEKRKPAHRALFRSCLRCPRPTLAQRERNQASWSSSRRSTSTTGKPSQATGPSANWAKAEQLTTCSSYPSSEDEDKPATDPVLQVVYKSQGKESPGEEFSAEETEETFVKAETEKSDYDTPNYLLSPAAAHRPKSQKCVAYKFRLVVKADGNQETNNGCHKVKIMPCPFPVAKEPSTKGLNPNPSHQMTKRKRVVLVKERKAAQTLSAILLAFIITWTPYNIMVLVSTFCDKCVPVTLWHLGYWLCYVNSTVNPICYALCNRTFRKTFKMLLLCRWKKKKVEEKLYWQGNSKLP
# [4] = target: T2, Alpha-1B adrenergic receptor (Homo sapiens) (UniProt P35368); experiment: Displacement of [3H]-Prazosin from human recombinant adrenergic Alpha1B receptor expressed in HEKT cells at 10 uM after 90 mins by microbeta scintillation counting method relative to control
# T2 sequence (whole entry): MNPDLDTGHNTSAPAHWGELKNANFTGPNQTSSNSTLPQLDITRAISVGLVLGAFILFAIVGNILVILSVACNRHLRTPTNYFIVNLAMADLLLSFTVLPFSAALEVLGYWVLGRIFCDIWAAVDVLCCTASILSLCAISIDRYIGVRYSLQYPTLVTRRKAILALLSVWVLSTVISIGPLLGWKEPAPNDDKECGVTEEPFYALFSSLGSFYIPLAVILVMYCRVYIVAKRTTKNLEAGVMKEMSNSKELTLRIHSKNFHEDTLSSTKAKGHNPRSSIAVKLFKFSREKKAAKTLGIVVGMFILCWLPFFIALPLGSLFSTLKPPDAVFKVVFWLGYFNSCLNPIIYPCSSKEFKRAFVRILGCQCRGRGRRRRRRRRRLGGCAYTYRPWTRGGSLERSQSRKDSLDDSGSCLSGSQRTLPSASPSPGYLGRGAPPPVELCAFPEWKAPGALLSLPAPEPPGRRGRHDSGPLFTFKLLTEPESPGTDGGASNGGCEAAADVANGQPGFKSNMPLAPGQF
# [5] = target: D(1A) dopamine receptor (Homo sapiens, UniProt P21728); experiment: Displacement of [3H]-SCH23390 from human recombinant dopamine D1 receptor expressed in HEKT cells at 10 uM after 90 mins by microbeta scintillation counting method relative to control
# D(1A) dopamine receptor, sequence (P21728 whole entry): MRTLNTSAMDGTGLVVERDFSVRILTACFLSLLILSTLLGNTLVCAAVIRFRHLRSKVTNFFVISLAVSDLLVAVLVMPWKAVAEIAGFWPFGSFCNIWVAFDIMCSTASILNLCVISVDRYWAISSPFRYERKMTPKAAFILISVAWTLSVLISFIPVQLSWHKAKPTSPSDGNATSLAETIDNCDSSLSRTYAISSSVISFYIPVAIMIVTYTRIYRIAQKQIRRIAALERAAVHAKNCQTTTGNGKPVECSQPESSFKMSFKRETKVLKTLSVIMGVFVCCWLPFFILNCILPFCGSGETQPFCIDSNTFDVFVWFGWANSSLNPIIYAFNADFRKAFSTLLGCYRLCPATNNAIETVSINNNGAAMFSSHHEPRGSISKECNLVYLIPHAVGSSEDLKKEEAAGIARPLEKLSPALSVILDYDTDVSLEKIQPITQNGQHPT
# [6] = target: T3, Alpha-1D adrenergic receptor (Homo sapiens, UniProt P25100); experiment: Displacement of [3H]-Prazosin from human recombinant adrenergic Alpha1D receptor expressed in cells after 90 mins by microbeta scintillation counting method
# T3 sequence (P25100 whole entry): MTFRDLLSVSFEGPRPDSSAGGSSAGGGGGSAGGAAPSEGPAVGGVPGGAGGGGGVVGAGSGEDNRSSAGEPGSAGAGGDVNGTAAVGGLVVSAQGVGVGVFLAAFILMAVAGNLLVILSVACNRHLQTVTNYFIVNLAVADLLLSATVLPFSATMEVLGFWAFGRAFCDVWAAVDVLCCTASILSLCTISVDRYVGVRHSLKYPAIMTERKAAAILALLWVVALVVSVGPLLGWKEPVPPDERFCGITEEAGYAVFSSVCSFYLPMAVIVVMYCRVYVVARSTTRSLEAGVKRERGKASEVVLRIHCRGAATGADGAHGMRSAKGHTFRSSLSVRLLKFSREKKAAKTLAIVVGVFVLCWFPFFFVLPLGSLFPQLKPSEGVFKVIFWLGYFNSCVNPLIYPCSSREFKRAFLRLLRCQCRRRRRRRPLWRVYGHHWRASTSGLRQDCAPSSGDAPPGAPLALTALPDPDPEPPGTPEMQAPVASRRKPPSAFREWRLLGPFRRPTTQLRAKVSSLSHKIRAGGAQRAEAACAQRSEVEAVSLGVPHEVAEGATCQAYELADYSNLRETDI
# Outline: (§2)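 Radioligand binding was run by the NIMH Psychoactive Drug Screening Program. Compounds were first screened at 10 μM. Those giving ≥50% binding were taken to full competition curves. Ki is reported as pKi from a sigmoidal curve fit of triplicate measurements in a single experiment; the error is the curve-fit error.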
# [7] = target: Sigma non-opioid intracellular receptor 1 (Homo sapiens, UniProt Q99720); experiment: Displacement of [3H]-Pentazocine from human recombinant sigma1 receptor expressed in HEKT cells after 90 mins by microbeta scintillation counting method
# Sigma non-opioid intracellular receptor 1, sequence (Q99720 whole entry): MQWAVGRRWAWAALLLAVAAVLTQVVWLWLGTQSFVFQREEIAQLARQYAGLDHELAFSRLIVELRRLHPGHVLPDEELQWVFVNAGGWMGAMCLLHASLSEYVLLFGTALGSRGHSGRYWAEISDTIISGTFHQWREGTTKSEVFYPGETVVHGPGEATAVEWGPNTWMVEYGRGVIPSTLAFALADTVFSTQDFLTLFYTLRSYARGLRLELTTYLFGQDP
# [8] = target: T4, Alpha-2A adrenergic receptor (Homo sapiens, UniProt P08913); experiment: Displacement of [3H]-Rauwolscine from human recombinant adrenergic Alpha2A receptor expressed in stable MDCK cells after 90 mins by microbeta scintillation counting method; outline: as §2
# T4 sequence (P08913 whole entry): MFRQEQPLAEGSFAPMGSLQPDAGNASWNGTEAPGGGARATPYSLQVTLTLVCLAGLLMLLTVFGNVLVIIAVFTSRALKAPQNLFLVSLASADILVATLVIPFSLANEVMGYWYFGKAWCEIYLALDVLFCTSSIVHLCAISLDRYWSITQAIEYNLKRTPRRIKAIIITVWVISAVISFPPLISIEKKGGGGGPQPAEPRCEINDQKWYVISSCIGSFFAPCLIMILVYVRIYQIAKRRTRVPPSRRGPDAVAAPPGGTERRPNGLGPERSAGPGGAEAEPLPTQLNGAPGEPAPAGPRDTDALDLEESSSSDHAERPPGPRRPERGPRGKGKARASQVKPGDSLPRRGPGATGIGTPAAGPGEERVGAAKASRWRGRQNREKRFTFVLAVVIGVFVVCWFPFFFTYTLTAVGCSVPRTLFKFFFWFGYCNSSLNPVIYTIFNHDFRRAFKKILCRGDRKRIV
# [9] = target: T5, Muscarinic acetylcholine receptor M5 (Homo sapiens, UniProt P08912); experiment: Displacement of [3H]-QNB/[3H]-NMS from human recombinant Muscarinic acetylcholine M5 receptor expressed in stable CHO cells after 90 mins by microbeta scintillation counting method; outline: as §2
# T5 sequence (P08912 whole entry): T1 sequence (whole entry)
# 5-hydroxytryptamine receptor 1E, sequence (P28566 whole entry): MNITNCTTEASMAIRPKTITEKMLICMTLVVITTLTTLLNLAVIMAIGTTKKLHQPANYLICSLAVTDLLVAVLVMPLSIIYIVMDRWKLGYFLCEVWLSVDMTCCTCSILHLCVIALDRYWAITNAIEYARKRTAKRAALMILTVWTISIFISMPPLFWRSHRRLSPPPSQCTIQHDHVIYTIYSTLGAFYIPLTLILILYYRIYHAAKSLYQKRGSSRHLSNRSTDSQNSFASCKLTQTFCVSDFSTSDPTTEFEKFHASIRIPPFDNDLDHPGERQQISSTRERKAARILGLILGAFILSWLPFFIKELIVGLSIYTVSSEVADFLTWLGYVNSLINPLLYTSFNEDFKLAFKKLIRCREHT
SMILES,Ki [1],inhibition [2],inhibition [3],inhibition [4],inhibition [5],Ki [6],Ki ([7]; read-out: pKi (converted)),Ki [8],Ki [9],Ki ([7]; read-out: Ki)
CC[C@H]1c2cc(C)ccc2OC[C@@]1(C)N (racemic),> 10 µM,< 50%,< 50%,< 50%,< 50%,> 10 µM,1 µM,> 10 µM,> 10 µM,–
C[C@@]12CN(c3ccccc3)c3ccccc3[C@@H]1CCN2 (racemic),> 10 µM,–,–,–,–,1 µM,–,–,> 10 µM,–
CC[C@H]1c2cc(OC)ccc2CC[C@@]1(C)N (racemic),> 10 µM,< 50%,< 50%,< 50%,< 50%,> 10 µM,0.126 µM,6.31 µM,> 10 µM,–
COc1cc(OC)c2c(c1)OC[C@@]1(C)NCC[C@@H]21 (racemic),> 10 µM,< 50%,< 50%,< 50%,< 50%,> 10 µM,–,–,> 10 µM,0.044 µM
CC[C@H]1c2ccccc2N(c2ccccc2)C[C@@]1(C)N (racemic),> 10 µM,–,–,–,–,> 10 µM,0.316 µM,0.398 µM,> 10 µM,–
